From ChEMBL document CHEMBL1128473, “[(Biaryloxy)alkyl]isoxazoles: picornavirus inhibitors” (J Med Chem, 1995)
Converted amounts (≈) assume the structure as drawn. One block for each compound: values may come before it.

Key:
Human rhinovirus sp. [1] = assay: Concentration inhibiting 50% of the serotypes tested to 50% of the viral concentration of untreated controls following 72 hr of exposure; format: functional
Outline: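 Tissue culture infectious dose (TCID50) assay against a panel of 10 human rhinovirus serotypes. For each serotype, the viral concentration was compared with untreated controls after 72 h of compound exposure. MIC50 is the compound concentration at which half of the serotypes tested are reduced to 50% of the untreated-control viral concentration.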

[2] = Metabolic stability expressed as half life values was monitored in vitro liver microsomal assay.; format: ADME, Microsome; settings: liver microsomes
Human rhinovirus sp. [3] = assay: Minimum inhibitory concentration on HRV serotype 11; format: functional
Human rhinovirus sp. [4] = assay: Minimum inhibitory concentration on HRV serotype 28; format: functional
Human rhinovirus sp. [5] = assay: Minimum inhibitory concentration on HRV serotype 44; format: functional
Human rhinovirus sp. [6] = assay: Minimum inhibitory concentration on HRV serotype 81; format: functional
Outline: (§1)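 Tested in a tissue culture infectious dose (TCID50) assay with 72 h compound exposure. Activity is read as the concentration that holds virus to 50% of the titer of untreated controls.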

Human rhinovirus sp. [7] = assay: Minimum inhibitory concentration on HRV serotype 2; format: functional
Human rhinovirus sp. [8] = assay: Minimum inhibitory concentration on HRV serotype 85; format: functional; outline: as §1
Human rhinovirus sp. [9] = assay: Minimum inhibitory concentration on HRV serotype 79; format: functional; outline: as §1
Human rhinovirus sp. [10] = assay: Minimum inhibitory concentration on HRV serotype 73; format: functional
Human rhinovirus sp. [11] = assay: Minimum inhibitory concentration on HRV serotype 29; format: functional
Human rhinovirus sp. [12] = assay: Minimum inhibitory concentration on HRV serotype 90; format: functional; outline: as §1
Human rhinovirus sp. [13] = assay: Minimum inhibitory concentration on HRV serotype 21; format: functional
Human rhinovirus sp. [14] = assay: Minimum inhibitory concentration on HRV serotype 15; format: functional
Human rhinovirus sp. [15] = assay: Minimum inhibitory concentration on HRV serotype 61; format: functional
Human rhinovirus sp. [16] = assay: Minimum inhibitory concentration on HRV serotype 1A; format: functional
Human rhinovirus sp. [17] = assay: Minimum inhibitory concentration on HRV serotype 20; format: functional
Human rhinovirus sp. [18] = assay: Minimum inhibitory concentration on HRV serotype 22; format: functional
Human rhinovirus sp. [19] = assay: Minimum inhibitory concentration on HRV serotype 7; format: functional
Human rhinovirus sp. [20] = assay: Minimum inhibitory concentration on HRV serotype 58; format: functional
Human rhinovirus sp. [21] = assay: Minimum inhibitory concentration on HRV serotype 84; format: functional; outline: as §1
Human rhinovirus sp. [22] = assay: Minimum inhibitory concentration on HRV serotype 38; format: functional
Human rhinovirus sp. [23] = assay: Minimum inhibitory concentration on HRV serotype 62; format: functional
Human rhinovirus sp. [24] = assay: Minimum inhibitory concentration on HRV serotype 89; format: functional; outline: as §1
Human rhinovirus sp. [25] = assay: Minimum inhibitory concentration on HRV serotype 47; format: functional
Human rhinovirus sp. [26] = assay: Minimum inhibitory concentration on HRV serotype 32; format: functional
Human rhinovirus sp. [27] = assay: Minimum inhibitory concentration on HRV serotype 80; format: functional; outline: as §1
Human rhinovirus sp. [28] = assay: Minimum inhibitory concentration on HRV serotype 46; format: functional
Human rhinovirus sp. [29] = assay: Minimum inhibitory concentration on HRV serotype T39; format: functional; outline: as §1
Human rhinovirus sp. [30] = assay: Minimum inhibitory concentration on HRV serotype 63; format: functional
Human rhinovirus sp. [31] = assay: Minimum inhibitory concentration on HRV serotype 64; format: functional
Human rhinovirus sp. [32] = assay: Minimum inhibitory concentration on HRV serotype 100; format: functional
Human rhinovirus sp. [33] = assay: Minimum inhibitory concentration on HRV serotype 75; format: functional
Human rhinovirus sp. [34] = assay: Minimum inhibitory concentration on HRV serotype 71; format: functional
Human rhinovirus sp. [35] = assay: Minimum inhibitory concentration on HRV serotype 56; format: functional
Human rhinovirus sp. [36] = assay: Minimum inhibitory concentration on HRV serotype 76; format: functional; outline: as §1
Human rhinovirus sp. [37] = assay: Minimum inhibitory concentration on HRV serotype 35; format: functional
Human rhinovirus sp. [38] = assay: Minimum inhibitory concentration on HRV serotype 96; format: functional; outline: as §1
Human rhinovirus sp. [39] = assay: Minimum inhibitory concentration on HRV serotype 82; format: functional; outline: as §1
Human rhinovirus sp. [40] = assay: Minimum inhibitory concentration on HRV serotype 25; format: functional
Human rhinovirus sp. [41] = assay: Minimum inhibitory concentration on HRV serotype 19; format: functional
Human rhinovirus sp. [42] = assay: Minimum inhibitory concentration on HRV serotype 39; format: functional
Human rhinovirus sp. [43] = assay: Minimum inhibitory concentration on HRV serotype 24; format: functional
Human rhinovirus sp. [44] = assay: Minimum inhibitory concentration on HRV serotype 23; format: functional
Human rhinovirus sp. [45] = assay: Minimum inhibitory concentration on HRV serotype 92; format: functional; outline: as §1
Human rhinovirus sp. [46] = assay: Minimum inhibitory concentration on HRV serotype 68; format: functional
Human rhinovirus sp. [47] = assay: Minimum inhibitory concentration on HRV serotype 57; format: functional
Human rhinovirus sp. [48] = assay: Minimum inhibitory concentration on HRV serotype 40; format: functional
Human rhinovirus sp. [49] = assay: Minimum inhibitory concentration on HRV serotype 51; format: functional
Human rhinovirus sp. [50] = assay: Minimum inhibitory concentration on HRV serotype 83; format: functional; outline: as §1
Human rhinovirus sp. [51] = assay: Minimum inhibitory concentration on HRV serotype 33; format: functional
Human rhinovirus sp. [52] = assay: Minimum inhibitory concentration on HRV serotype 36; format: functional
Human rhinovirus sp. [53] = assay: Minimum inhibitory concentration on HRV serotype 50; format: functional
Human rhinovirus sp. [54] = assay: Minimum inhibitory concentration on HRV serotype 1B; format: functional
Human rhinovirus sp. [55] = assay: Minimum inhibitory concentration on HRV serotype 55; format: functional
Human rhinovirus sp. [56] = assay: Minimum inhibitory concentration on HRV serotype 34; format: functional
Human rhinovirus sp. [57] = assay: Minimum inhibitory concentration on HRV serotype 30; format: functional
Human rhinovirus sp. [58] = assay: Minimum inhibitory concentration on HRV serotype 9; format: functional; outline: as §1
Human rhinovirus sp. [59] = assay: Minimum inhibitory concentration on HRV serotype 49; format: functional
Human rhinovirus sp. [60] = assay: Minimum inhibitory concentration on HRV serotype 53; format: functional
Human rhinovirus sp. [61] = assay: Minimum inhibitory concentration on HRV serotype 78; format: functional; outline: as §1
Human rhinovirus sp. [62] = assay: Minimum inhibitory concentration on HRV serotype 67; format: functional
Human rhinovirus sp. [63] = assay: Minimum inhibitory concentration on HRV serotype 43; format: functional
Human rhinovirus sp. [64] = assay: Minimum inhibitory concentration on HRV serotype 16; format: functional
Human rhinovirus sp. [65] = assay: Minimum inhibitory concentration on HRV serotype 66; format: functional
Human rhinovirus sp. [66] = assay: Minimum inhibitory concentration on HRV serotype 88; format: functional; outline: as §1

MIC50 (Human rhinovirus sp. [1]): 0.11 µM (≈ 0.0373 µg/mL)
SMILES: Cc1cc(CCCOc2c(C)cc(-c3ccccc3F)cc2C)on1

MIC50 (Human rhinovirus sp. [1]): 0.23 µM (≈ 0.0808 µg/mL)
SMILES: COc1cccc(-c2cc(C)c(OCCCc3cc(C)no3)c(C)c2)c1

MIC50 (Human rhinovirus sp. [1]): 0.44 µM (≈ 0.148 µg/mL)
SMILES: Cc1cc(CCCOc2c(C)cc(-c3cccc(O)c3)cc2C)on1

MIC50 (Human rhinovirus sp. [1]): 0.23 µM (≈ 0.0808 µg/mL)
SMILES: Cc1cc(CCCOc2c(C)cc(-c3cccc(CO)c3)cc2C)on1

half-life [2]: > 3.33 h
MIC50 (Human rhinovirus sp. [1]): 0.12 µM (≈ 0.0403 µg/mL)
SMILES: Cc1ccc(-c2cc(C)c(OCCCc3cc(C)no3)c(C)c2)cc1

MIC (Human rhinovirus sp. [3]): 0.102 µg/mL (≈ 0.266 µM)
MIC (Human rhinovirus sp. [4]): 0.116 µg/mL (≈ 0.303 µM)
MIC (Human rhinovirus sp. [5]): 0.119 µg/mL (≈ 0.31 µM)
MIC (Human rhinovirus sp. [6]): 0.416 µg/mL (≈ 1.09 µM)
MIC (Human rhinovirus sp. [7]): 0.058 µg/mL (≈ 0.151 µM)
MIC (Human rhinovirus sp. [8]): 0.043 µg/mL (≈ 0.112 µM)
MIC (Human rhinovirus sp. [9]): 0.028 µg/mL (≈ 0.0731 µM)
MIC (Human rhinovirus sp. [10]): 0.242 µg/mL (≈ 0.631 µM)
MIC (Human rhinovirus sp. [11]): 0.295 µg/mL (≈ 0.77 µM)
MIC (Human rhinovirus sp. [12]): 0.191 µg/mL (≈ 0.498 µM)
MIC (Human rhinovirus sp. [13]): 0.031 µg/mL (≈ 0.0809 µM)
MIC (Human rhinovirus sp. [14]): 0.49 µg/mL (≈ 1.28 µM)
MIC (Human rhinovirus sp. [15]): 0.127 µg/mL (≈ 0.331 µM)
MIC (Human rhinovirus sp. [16]): 0.419 µg/mL (≈ 1.09 µM)
MIC (Human rhinovirus sp. [17]): 0.037 µg/mL (≈ 0.0965 µM)
MIC (Human rhinovirus sp. [18]): 0.027 µg/mL (≈ 0.0704 µM)
MIC (Human rhinovirus sp. [19]): 0.035 µg/mL (≈ 0.0913 µM)
MIC (Human rhinovirus sp. [20]): 0.028 µg/mL (≈ 0.0731 µM)
MIC (Human rhinovirus sp. [21]): > 3 µg/mL
MIC (Human rhinovirus sp. [22]): 0.078 µg/mL (≈ 0.204 µM)
MIC (Human rhinovirus sp. [23]): 0.115 µg/mL (≈ 0.3 µM)
MIC (Human rhinovirus sp. [24]): 0.034 µg/mL (≈ 0.0887 µM)
MIC (Human rhinovirus sp. [25]): 0.015 µg/mL (≈ 0.0391 µM)
MIC (Human rhinovirus sp. [26]): 0.269 µg/mL (≈ 0.702 µM)
MIC (Human rhinovirus sp. [27]): 0.124 µg/mL (≈ 0.324 µM)
MIC (Human rhinovirus sp. [28]): 0.143 µg/mL (≈ 0.373 µM)
MIC (Human rhinovirus sp. [29]): 0.299 µg/mL (≈ 0.78 µM)
MIC (Human rhinovirus sp. [30]): 0.101 µg/mL (≈ 0.264 µM)
MIC (Human rhinovirus sp. [31]): 0.497 µg/mL (≈ 1.3 µM)
MIC (Human rhinovirus sp. [32]): 0.025 µg/mL (≈ 0.0652 µM)
MIC (Human rhinovirus sp. [33]): 0.157 µg/mL (≈ 0.41 µM)
MIC (Human rhinovirus sp. [34]): 0.018 µg/mL (≈ 0.047 µM)
MIC (Human rhinovirus sp. [35]): 0.099 µg/mL (≈ 0.258 µM)
MIC (Human rhinovirus sp. [36]): 0.102 µg/mL (≈ 0.266 µM)
MIC (Human rhinovirus sp. [37]): 0.036 µg/mL (≈ 0.0939 µM)
MIC (Human rhinovirus sp. [38]): 0.091 µg/mL (≈ 0.237 µM)
MIC (Human rhinovirus sp. [39]): 0.245 µg/mL (≈ 0.639 µM)
MIC (Human rhinovirus sp. [40]): 0.072 µg/mL (≈ 0.188 µM)
MIC (Human rhinovirus sp. [41]): 0.178 µg/mL (≈ 0.464 µM)
MIC (Human rhinovirus sp. [42]): 0.347 µg/mL (≈ 0.905 µM)
MIC (Human rhinovirus sp. [43]): 0.175 µg/mL (≈ 0.457 µM)
MIC (Human rhinovirus sp. [44]): 0.451 µg/mL (≈ 1.18 µM)
MIC (Human rhinovirus sp. [45]): 0.002 µg/mL (≈ 0.00522 µM)
MIC (Human rhinovirus sp. [46]): 0.032 µg/mL (≈ 0.0835 µM)
MIC (Human rhinovirus sp. [47]): 0.156 µg/mL (≈ 0.407 µM)
MIC (Human rhinovirus sp. [48]): 0.053 µg/mL (≈ 0.138 µM)
MIC50 (Human rhinovirus sp. [1]): 0.78 µM (≈ 0.299 µg/mL)
MIC (Human rhinovirus sp. [49]): 0.033 µg/mL (≈ 0.0861 µM)
MIC (Human rhinovirus sp. [50]): 0.018 µg/mL (≈ 0.047 µM)
MIC (Human rhinovirus sp. [51]): 0.107 µg/mL (≈ 0.279 µM)
MIC (Human rhinovirus sp. [52]): 0.073 µg/mL (≈ 0.19 µM)
MIC (Human rhinovirus sp. [53]): 0.47 µg/mL (≈ 1.23 µM)
MIC (Human rhinovirus sp. [54]): 0.105 µg/mL (≈ 0.274 µM)
MIC (Human rhinovirus sp. [55]): 0.02 µg/mL (≈ 0.0522 µM)
MIC (Human rhinovirus sp. [56]): 0.072 µg/mL (≈ 0.188 µM)
MIC (Human rhinovirus sp. [57]): 0.156 µg/mL (≈ 0.407 µM)
MIC (Human rhinovirus sp. [58]): 0.187 µg/mL (≈ 0.488 µM)
MIC (Human rhinovirus sp. [59]): 0.16 µg/mL (≈ 0.417 µM)
MIC (Human rhinovirus sp. [60]): 0.355 µg/mL (≈ 0.926 µM)
MIC (Human rhinovirus sp. [61]): 0.081 µg/mL (≈ 0.211 µM)
MIC (Human rhinovirus sp. [62]): 0.169 µg/mL (≈ 0.441 µM)
MIC (Human rhinovirus sp. [63]): 0.283 µg/mL (≈ 0.738 µM)
MIC (Human rhinovirus sp. [64]): 0.639 µg/mL (≈ 1.67 µM)
MIC (Human rhinovirus sp. [65]): 0.069 µg/mL (≈ 0.18 µM)
MIC (Human rhinovirus sp. [66]): 0.084 µg/mL (≈ 0.219 µM)
SMILES: Cc1cc(CCCCCOc2c(Cl)cc(C3=NCCO3)cc2Cl)on1 [WIN-54954]
